The record followed here is ChEMBL document CHEMBL1795211, “Evaluation of NTF1836 as an inhibitor of the mycothiol biosynthetic enzyme MshC in growing and non-replicating Mycobacterium tuberculosis” (Bioorg Med Chem, 2011).

In series [1] the target is T1, L-cysteine:1D-myo-inositol 2-amino-2-deoxy-alpha-D-glucopyranoside ligase (Mycobacterium tuberculosis, UniProt P9WJM9).
T1 sequence (P9WJM9 whole entry): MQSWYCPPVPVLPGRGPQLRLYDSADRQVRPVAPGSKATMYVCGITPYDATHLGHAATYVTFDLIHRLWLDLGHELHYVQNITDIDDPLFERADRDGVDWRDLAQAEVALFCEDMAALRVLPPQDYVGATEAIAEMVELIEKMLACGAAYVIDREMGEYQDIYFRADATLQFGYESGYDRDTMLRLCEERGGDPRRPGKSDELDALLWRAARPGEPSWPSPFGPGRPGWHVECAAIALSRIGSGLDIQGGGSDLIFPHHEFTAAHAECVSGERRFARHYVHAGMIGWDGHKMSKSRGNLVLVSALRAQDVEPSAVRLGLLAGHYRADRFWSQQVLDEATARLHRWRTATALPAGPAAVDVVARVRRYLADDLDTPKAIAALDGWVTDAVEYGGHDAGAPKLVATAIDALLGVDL
As to the kind of experiment: Inhibition of Mycobacterium tuberculosis recombinant MshC assessed as production of Cys-GlcN-Ins from cysteine by HPLC based fluorescence assay.

Series [2] concerns Mycobacterium tuberculosis str. Erdman. As to the kind of experiment: Antimycobacterial activity against mid-log phase of Mycobacterium tuberculosis Erdman ATCC 35801 assessed as growth inhibition by measuring change on optical density at 600 nm at 30 to 50 uM after 7 days. In kind it is functional. An outline of the steps:
(§1)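 Mid-log Erdman in 7H9 + ADS adjusted to OD600 0.08; 8 mL aliquots with 10–75 µM compound (from DMSO stock) in vented flasks, 7 d at 37 °C; duplicates with DMSO-matched control; growth read as 7-day change in OD600.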

A short description of series [3]: Antimycobacterial activity against mid-log phase of Mycobacterium tuberculosis Erdman ATCC 35801 after 7 days by 96 well plate assay. In kind it is functional, Mycobacterium tuberculosis str. Erdman. Particulars: ATCC 35801, 168 h.
The subject of series [4] is Mycobacterium tuberculosis str. Erdman. Briefly: Antimycobacterial activity against mid-log phase of Mycobacterium tuberculosis Erdman ATCC 35801 assessed as growth inhibition by measuring change on optical density at 600 nm after 7 days. In kind it is functional. An outline of the steps: as §1
The target of series [5] is T2, L-cysteine:1D-myo-inositol 2-amino-2-deoxy-alpha-D-glucopyranoside ligase (Mycobacterium tuberculosis) (UniProt P9WJM9).
T2 sequence (whole entry): T1 sequence (P9WJM9 whole entry)
Briefly: Inhibition of MshC in Mycobacterium tuberculosis Erdman ATCC 35801 assessed as reduction of Cys-GlcN-Ins accumulation at 10 to 80 uM after 7 days by HPLC based fluorescence assay. Particulars: Mycobacterium tuberculosis str. Erdman.

A short description of series [6]: Antimycobacterial activity against non-replicating Mycobacterium tuberculosis Erdman ATCC 35801 nutrient starvation model assessed as reduction viability at 90 uM after 15 days by 96 well plate assay. The series is classed as functional, Mycobacterium tuberculosis str. Erdman. An outline of the steps: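 Non-replicating Erdman from nutrient starvation in PBS + 0.05% Tween 80 for 6 weeks; compound dilutions then added and incubation continued 15 d; viable counts by plating serial dilutions on 7H9 agar with OADC; duplicate samples.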

In the next series the test system is Vero. Briefly: Cytotoxicity against african green monkey Vero cells assessed as cell viability after 48 hrs by neutral red assay. In kind it is cell-based. Particulars: chlorocebus sabaeus.
Series [7] can be described thus: Antimycobacterial activity against mid-log phase of Mycobacterium tuberculosis Erdman ATCC 35801 assessed as reduction of viability at 50 to 75 uM after 7 days by 96 well plate assay relative to control. In kind it is functional, Mycobacterium tuberculosis str. Erdman.
Series [8] can be described thus: Antimycobacterial activity against mid-log phase of Mycobacterium tuberculosis Erdman ATCC 35801 assessed as reduction of viability at 20 uM after 7 days by 96 well plate assay. In kind it is functional, Mycobacterium tuberculosis str. Erdman.
In series [9] the test system is Mycobacterium tuberculosis str. Erdman. As to the kind of experiment: Antimycobacterial activity against mid-log phase of Mycobacterium tuberculosis Erdman ATCC 35801 assessed as growth inhibition after 7 days by 96 well plate assay. The series is classed as functional.
Series [10] deals with Mycobacterium tuberculosis. As to the kind of experiment: Antimycobacterial activity against mid-log phase of Mycobacterium tuberculosis CDC1551 isolated from patient after 7 days by 96 well plate assay. In kind it is functional. Particulars: CDC1551, 168 h.

SMILES strings stand for the structures. Converted amounts (≈) assume the structure as drawn. The source made the active and inactive calls. The rule behind the calls is not given here.

Usually IC50 stands for the midpoint of a concentration-inhibition curve. As for `Cc1ccc(CN2C(=O)c3ccccc3S(=O)(=O)c3ccc(C(=O)NCCCN4CCCC4)cc32)c(C)c1`, the IC50 in series [1] is 1400 µM.

Take `O=C(NCCCSC1CCCCC1)c1ccc2c(c1)N(Cc1cccc(Cl)c1)C(=O)c1ccccc1[S+]2[O-]` (racemic): the IC50 in series [1] was at least 1000 µM.

On to `CCCCN(C)CCCNC(=O)c1ccc2c(c1)N(Cc1cccc(Cl)c1)C(=O)c1ccccc1[S+]2[O-]` (racemic), for which the IC50 in series [1] turned out to be 110 µM.

Regarding `CN(CCCNC(=O)c1ccc2c(c1)N(Cc1ccccc1)C(=O)c1ccccc1[S+]2[O-])C1CCCCC1` (racemic), in series [1], the IC50 was found to be 300 µM.

Take `O=C(NCC1CCCN1)c1ccc2c(c1)N(Cc1cccc(Cl)c1)C(=O)c1ccccc1S2(=O)=O` (configuration not stated): the IC50 in [1] was 2500 µM.

Turning to `Cc1ccc(CN2C(=O)c3ccccc3[S+]([O-])c3ccc(C(=O)NCCCN(C)C4CCCCC4)cc32)c(C)c1` (racemic), in series [1], the IC50 was determined as 2000 µM.

On to `O=C(NCCCN1CCOCC1)c1ccc2c(c1)N(Cc1cccc(Cl)c1)C(=O)c1ccccc1[S+]2[O-]` (racemic), for which, in [1], the IC50 amounted to 500 µM.

As to `CN(CCCNC(=O)c1ccc2c(c1)N(Cc1cccc(Cl)c1)C(=O)c1ccccc1[S+]2[O-])C1CCCCC1` (racemic), the growth inhibition (GI) is 50% in series [2], “Dose-dependent effect” in series [4] and “Dose-dependent effect” in series [9]. Moreover, in series [3], the MIC95 stood at 28 µM (≈ 15.8 µg/mL). Besides, the inhibition entry in series [5] was “Active”. The IC50 in [1] was found to be 85 µM. For the same compound, the Activity in [6] is reported as 99%; in [7], 97%; in series [8], 50%. The cytotoxic concentration in the series on Vero was 50 µM.

Turning to `CN(CCCNC(=O)c1ccc2c(c1)N(Cc1ccc(F)cc1)C(=O)c1ccccc1[S+]2[O-])C1CCCCC1` (racemic), the IC50 in series [1] is over 3000 µM.

Compound `O=C(NCCCN1CCCC1)c1ccc2c(c1)N(Cc1cccc(Cl)c1)C(=O)c1ccccc1S2` came in with an MIC95 in series [3] of 55 µM (≈ 27.8 µg/mL). Also, the IC50 in series [1] stood at 130 µM. Also, the cytotoxic concentration in the series with Vero is 50 µM.

As to `CCN1C(=O)c2ccccc2[S+]([O-])c2ccc(C(=O)NCCCN3CCCCCC3)cc21` (racemic), the IC50 in series [1] was at least 3000 µM.

Turning to `CN(CCCNC(=O)c1ccc2c(c1)N(Cc1ccccc1)C(=O)c1ccccc1S2(=O)=O)C1CCCCC1`, in [1], the IC50 turned out to be 500 µM.

Regarding `O=C(NCCCN1CCOCC1)c1ccc2c(c1)N(Cc1cccc(Cl)c1)C(=O)c1ccccc1S2`, the IC50 in series [1] turned out to be 800 µM.

Consider `CC1CCCN(CCCNC(=O)c2ccc3c(c2)N(Cc2cccc(Cl)c2)C(=O)c2ccccc2[S+]3[O-])C1` (racemic), for which the MIC95 in series [3] turned out to be 55 µM (≈ 30.3 µg/mL). The cytotoxic concentration with Vero came to 100 µM.

In [3], `O=C(NCCCN1CCCC1)c1ccc2c(c1)N(Cc1cccc(Cl)c1)C(=O)c1ccccc1[S+]2[O-]` (racemic) displayed an MIC95 of 55 µM (≈ 28.7 µg/mL). The IC50 in series [1] was found to be 100 µM. The cytotoxic concentration with Vero turned out to be 50 µM.

`CC1CCCN(CCCNC(=O)c2ccc3c(c2)N(Cc2ccccc2F)C(=O)c2ccccc2S3(=O)=O)C1` (configuration not stated): the IC50 in [1] came out at 800 µM.

Take `CC1CC(C)CN(CCCNC(=O)c2ccc3c(c2)N(Cc2cccc(Cl)c2)C(=O)c2ccccc2[S+]3[O-])C1` (racemic): the IC50 in series [1] was found to be 500 µM.

As for `CC1CC(C)CN(CCCNC(=O)c2ccc3c(c2)N(Cc2ccccc2F)C(=O)c2ccccc2[S+]3[O-])C1` (racemic), the IC50 in series [1] is over 3000 µM.

Regarding `CCCN(CCC)CCCNC(=O)c1ccc2c(c1)N(Cc1cccc(Cl)c1)C(=O)c1ccccc1[S+]2[O-]` (racemic), the IC50 in [1] came to 100 µM.

Take `O=C(NCCN1CCCCCC1)c1ccc2c(c1)N(Cc1cccc(Cl)c1)C(=O)c1ccccc1[S+]2[O-]` (racemic): the MIC95 in series [3] amounted to 28 µM (≈ 15 µg/mL). Also, the IC50 in [1] was 100 µM. Moreover, in the series on Vero, the cytotoxic concentration worked out at 100 µM.

Take `CN(CCCNC(=O)c1ccc2c(c1)N(Cc1ccc(Cl)cc1)C(=O)c1ccccc1S2(=O)=O)C1CCCCC1`: the IC50 in series [1] was found to be 330 µM.

As for `CCC1CCCCN1CCCNC(=O)c1ccc2c(c1)N(Cc1cccc(Cl)c1)C(=O)c1ccccc1[S+]2[O-]` (racemic), the values for the MIC95 in series [3] and in series [10] were 55 µM (≈ 31 µg/mL) and 32 µM (≈ 18.1 µg/mL), respectively. Also, the IC50 in series [1] was 80 µM. Moreover, the cytotoxic concentration in the series with Vero was 100 µM.

For the compound `CN(CCCNC(=O)c1ccc2c(c1)N(Cc1cccc(Cl)c1)C(=O)c1ccccc1S2)C1CCCCC1`, in series [1], the IC50 was found to be 280 µM.

In the case of `O=C(NCCCN1CCOCC1)c1ccc2c(c1)N(Cc1cccc(Cl)c1)C(=O)c1ccccc1S2(=O)=O`, the IC50 in series [1] is 3000 µM.

For the compound `CO[C@H]1/C=C/O[C@@]2(C)Oc3c(C)c(O)c4c(O)c(c(/C=N/N5CCN(C)CC5)c(O)c4c3C2=O)NC(=O)/C(C)=C\C=C\[C@H](C)[C@H](O)[C@@H](C)[C@@H](O)[C@@H](C)[C@H](OC(C)=O)[C@@H]1C` [RIFAMPIN], the MIC95 in series [3] worked out at 0.24 µM (≈ 0.198 µg/mL).

In the case of `Cc1ccc(CN2C(=O)c3ccccc3S(=O)(=O)c3ccc(C(=O)NCCCN4CCOCC4)cc32)c(C)c1`, the IC50 in series [1] is over 3000 µM.

On to `CN(C)CCCNC(=O)c1ccc2c(c1)N(Cc1ccc(Cl)cc1)C(=O)c1ccccc1[S+]2[O-]` (racemic), for which the IC50 in series [1] was found to be 340 µM.

On to `CCN(CC)CCCNC(=O)c1ccc2c(c1)N(Cc1ccc(C)cc1C)C(=O)c1ccccc1[S+]2[O-]` (racemic), for which the IC50 in series [1] was over 3000 µM.
